Experimental data as given in paper PMC11951523 (Genome Biology, 2025).
Read-outs that look alike come from different tables or passages of the source.

How the values were obtained:
[1] = target: T1, SpyCas9 (Streptococcus pyogenes serotype M1, UniProt Q99ZW2); assay: biochemical; conditions: for activity on Cas9 (structure–activity relationship of pamoic acid): SpyCas9, standard assay conditions; for IC50: Spy Cas9
[2] = tested on: SpyCas9; assay: biochemical; design: species or system Streptococcus pyogenes
[3] = target: T2, SauCas9 (Staphylococcus aureus, UniProt J7RUA5); assay: In vitro purified enzyme activity assay for SauCas9; format: biochemical; conditions: IC50, in vitro purified enzyme assay, Sau Cas9
T2 sequence (J7RUA5 1-1053): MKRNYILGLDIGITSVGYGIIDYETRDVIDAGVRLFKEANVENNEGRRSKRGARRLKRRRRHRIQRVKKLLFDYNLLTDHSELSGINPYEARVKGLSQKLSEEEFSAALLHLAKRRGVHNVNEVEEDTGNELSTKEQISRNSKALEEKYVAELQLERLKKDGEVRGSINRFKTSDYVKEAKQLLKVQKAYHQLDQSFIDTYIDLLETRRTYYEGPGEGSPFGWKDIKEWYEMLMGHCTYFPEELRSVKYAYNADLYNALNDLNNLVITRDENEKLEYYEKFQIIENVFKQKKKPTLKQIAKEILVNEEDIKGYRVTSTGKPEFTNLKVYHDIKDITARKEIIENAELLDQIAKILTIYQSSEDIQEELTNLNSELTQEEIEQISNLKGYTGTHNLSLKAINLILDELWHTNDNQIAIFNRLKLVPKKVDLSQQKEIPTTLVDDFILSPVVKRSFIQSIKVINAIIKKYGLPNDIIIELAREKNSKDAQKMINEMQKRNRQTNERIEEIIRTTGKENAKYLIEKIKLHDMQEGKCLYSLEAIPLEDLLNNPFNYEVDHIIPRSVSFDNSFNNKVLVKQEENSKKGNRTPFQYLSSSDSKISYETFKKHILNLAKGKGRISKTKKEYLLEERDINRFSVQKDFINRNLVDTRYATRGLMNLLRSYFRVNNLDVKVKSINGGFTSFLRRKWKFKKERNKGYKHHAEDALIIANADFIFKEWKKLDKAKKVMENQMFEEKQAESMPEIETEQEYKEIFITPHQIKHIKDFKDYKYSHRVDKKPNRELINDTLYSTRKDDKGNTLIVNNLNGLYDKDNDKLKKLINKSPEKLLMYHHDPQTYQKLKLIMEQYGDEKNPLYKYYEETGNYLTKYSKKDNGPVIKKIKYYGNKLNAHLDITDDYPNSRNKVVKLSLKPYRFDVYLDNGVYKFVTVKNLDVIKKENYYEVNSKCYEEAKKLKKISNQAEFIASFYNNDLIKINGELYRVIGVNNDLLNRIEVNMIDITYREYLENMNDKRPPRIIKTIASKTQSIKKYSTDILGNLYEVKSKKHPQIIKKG

[4] = target: T1, SpyCas9; assay: Two-plasmid-based bacterial survival assay; format: cell-based; conditions: IC50, bacteria-based assay, Spy Cas9; bacterial survival assay using pCas and pTarget-sgSSEA plasmids, E. coli MG1655
Summary of the method: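 E. coli MG1655 competent cells carrying pCas (SpyCas9) electroporated with pTarget-sgSSEA, or the pT-sgControl plasmid as reference. Test compound added to the electroporated bacteria for 1.5 h at 32 °C, then plated on LB with kanamycin and spectinomycin and incubated overnight. Colonies counted and expressed as a percentage of the compound-treated sgControl strain at the same concentration (100%).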

[5] = target: T1, SpyCas9; format: cell-based
Summary of the method: (§1)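 MG1655 competent cells carrying pCas (SpyCas9 or SauCas9) were electroporated with 300 ng pTarget-sgSSEA (867 bp) or its Sau version, which carries an 867-bp homologous recombination repair template. Test compound was added to 700 μl LB right after electroporation, held 1.5 h at 32 °C, then plated on LB agar with 100 μg/ml kanamycin and 100 μg/ml spectinomycin. The SSEA site was genotyped by PCR.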

[6] = target: T2, SauCas9; format: cell-based
Summary of the method: as §1

[7] = target: T1, SpyCas9; assay: GFP-disruption assay in HEK293FT cells; format: cell-based
[8] = target: T1, SpyCas9; format: cell-based; remark: listed apart in the source
Summary of the method: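 HEK293FT cells, ~2 × 10^5 per well, were seeded 1 day before transfection (Lipofectamine 3000) with 1 μg PX459-SpyCas9-sgCOSMC, -sgEMX1 or -sgControl. Test compound was added 0 or 6 h post-transfection, and cells were kept 24 h at 37 °C, then selected with 2.5 μg/ml puromycin for 36–48 h. Target loci were PCR-amplified, Sanger-sequenced and scored by TIDE.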

[9] = target: T2, SauCas9; assay: SauCas9-mediated genome editing of COSMC in HEK293FT cells, TIDE analysis; format: cell-based
Summary of the method: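 HEK293FT wt cells were co-transfected (Lipofectamine 3000) with 1 μg miniCMV-SaCas9 and 1 μg pGL3 carrying sgCOSMC-Sau or sgControl. Test compound was added right after transfection for 24 h, followed by 2.5 μg/ml puromycin selection. The COSMC locus was PCR-amplified (40 cycles), Sanger-sequenced, and editing efficiency was obtained by TIDE analysis.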

[10] = target: BE4 base editor (Streptococcus pyogenes, UniProt Q99ZW2, D10A); assay: BE4-mediated base editing of EMX1 in HEK293FT cells, EditR analysis; format: cell-based
[11] = target: FnoCas12a (Francisella tularensis subsp. novicida, UniProt A0Q7Q2); format: biochemical
[12] = tested on: LbaCas12a; assay: LbaCas12a activity assay; format: biochemical, Lachnospiraceae bacterium; conditions: complete inhibition refers to 50 μM or above
[13] = tested on: SpyCas9-mediated genome editing of PCSK9; assay: SpyCas9-mediated anti-PCSK9 mouse model by hydrodynamic injection; format: in vivo, BALB/c mice; conditions: for plasma total cholesterol restored to the level of the control: 3rd blood collection
Summary of the method: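 On days 1, 4 and 7, 90 μg PX459-SpyCas9-sgPCSK9 or -sgControl in 2 ml saline was injected hydrodynamically into the tail vein over 5–8 s. Orbital blood (~100 μl) was taken days 2, 5 and 8, and heparin plasma (20 μl) was assayed by PCSK9 ELISA.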

[14] = tested on: E. coli MG1655; assay: Toxicity to bacteria in the two-plasmid-based bacterial survival assay; format: cell-based; conditions: for toxicity to E. coli: MG1655, bacterial survival assay
Summary of the method: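 MG1655 pCas-competent cells were electroporated with pT-sgControl. Test compound was added to 700 μl LB immediately afterwards and incubated 1.5 h at 32 °C, then plated on LB agar with kanamycin and spectinomycin (100 μg/ml each). Colonies were counted after overnight incubation; biological replicates n = 3.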

[15] = target: T1, SpyCas9; assay: Surface plasmon resonance assay; format: binding
Summary of the method: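 His-tagged SpyCas9, Ni–NTA purified and imidazole-eluted, amine-coupled to a CM5 chip at 100 μg/ml. Test compounds were diluted in 1× PBST to a series of concentrations and injected at 30 μl/min, with 120 s association and 120 s dissociation. Equilibrium KD was fitted from the response curves.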

[16] = in humans; cited from earlier work
[17] = IC50, in vitro purified enzyme assay, linear substrates (87 bp oligonucleotide or 2.5 kb linear DNA)
[18] = IC50, in vitro purified enzyme assay, supercoil (circular) plasmid substrate pcDNA3.1/CT-GFP
[19] = linear substrates (87 bp oligonucleotide)
[20] = supercoil (circular) plasmid substrate

SMILES	activity on Cas9 (structure–activity relationship of pamoic acid) [1]	IC50 [1, 17] [µM]	IC50 [1, 18] [µM]	IC50 [3, 19] [µM]	IC50 [3, 20] [µM]	IC50 [4] [µM]	IC50 [5] [µM]	IC50 [6] [µM]	effect on the activity of FnoCas12a [11]	effect on the activity of LbaCas12a [12]	further results
Nc1ccc(O)c(C(=O)O)c1 [5-aminosalicylic acid]	inactive	–	–	–	–	–	–	–	–	–	–
CC1(C)[C@@H](OC(=O)CCC(=O)O)CC[C@]2(C)[C@H]3C(=O)C=C4[C@@H]5C[C@@](C)(C(=O)O)CC[C@]5(C)CC[C@@]4(C)[C@]3(C)CC[C@@H]12 [Carbenoxolone]	–	5 to 10	~100	25 to 50	100 to 200	~200	50 to 100	100 to 200	inactive to or weakly inhibited	inactive to or weakly inhibited	effect of mutation of catalytic residues D10 or H840 on the IC50 [2]: did not affect; IC50 [7]: 10 to 20 µM; IC50 [8]: 20 to 50 µM; IC50 [9]: 20 to 50 µM; IC50 [10]: 20 to 50 µM; effect on the basal level of PCSK9 in vehicle-treated (sgControl) mice ([13]; 160 mg/kg): did not interfere; plasma total cholesterol restored to the level of the control ([13]; 160 mg/kg): largely restored; preventive effect on loss of plasma PCSK9 ([13]; high doses of 80 or 160 mg/kg, 2nd or 3rd treatment cycle): strong preventive effects; toxicity to E. coli [14]: did not appear to be much toxic
COc1cccc2c1C(=O)c1c(O)c3c(c(O)c1C2=O)C[C@@](O)(C(=O)CO)C[C@@H]3O[C@H]1C[C@H](N)[C@@H](O)[C@H](C)O1 [Epirubicin]	–	2 to 5	2 to 5	6.25 to 12.5	3.13 to 6.25	3.13 to 6.25	6.25 to 12.5	~6.25	completely inhibit	completely inhibit	Kd [15]: > 1000 µM; toxicity to electroporated bacteria ([14]; at a concentration of 50 μM): significant toxicity; site of metabolism / elimination [16]: mainly metabolized in human liver
OCCOCCN1CCN(C(c2ccccc2)c2ccc(Cl)cc2)CC1 (stereo not shown) [Hydroxyzine pamoate]	–	20 to 50	> 200	–	–	–	–	–	–	–	–
O=C(O)c1cc(/N=N/c2ccc(O)c(C(=O)O)c2)ccc1O [Olsalazine, olsalazine]	inactive	–	–	–	–	–	–	–	–	–	–
CN1CCCN=C1/C=C/c1cccc(O)c1 [Oxantel pamoate]	–	–	–	–	–	–	–	–	–	–	IC50 ([1]; read-out: IC50, in vitro purified enzyme assay, supercoil (circular) plasmid substrate pcDNA3.1/CT-GFP): > 200 µM
O=C(O)c1cc2ccccc2c(Cc2c(O)c(C(=O)O)cc3ccccc23)c1O [Pamoic acid]	–	10 to 20	400 to 600	25 to 50	500 to 1000	200 to 400	~400	250 to 500	inactive to or weakly inhibited	inactive to or weakly inhibited	effect of mutation of catalytic residues D10 or H840 on the IC50 [2]: did not affect; IC50 [7]: 20 to 50 µM; IC50 [8]: 20 to 50 µM; IC50 [9]: 20 to 50 µM; IC50 [10]: ~50 µM; plasma total cholesterol restored to the level of the control ([13]; 80 mg/kg): largely restored; effect on the basal level of PCSK9 in vehicle-treated (sgControl) mice ([13]; 160 mg/kg): did not interfere; plasma total cholesterol restored to the level of the control ([13]; 160 mg/kg): largely restored; restoration of plasma PCSK9 level ([13]; 80 or 160 mg/kg intraperitoneal, 1st, 2nd, or 3rd treatment cycle): completely restore; dose from which a dose-dependent preventative effect on plasma PCSK9 starts ([13]; intraperitoneal): ≥ 20 mg/kg; effect on PCSK9 allele modifications in liver (NGS) ([13]; medium dose of 40 mg/kg): largely reduced but not totally prevented; toxicity to E. coli [14]: did not appear to be much toxic; site of metabolism / elimination [16]: mainly metabolized in human liver
O=C(O)c1ccccc1O [Salicylic acid, salicylic acid]	inactive	–	–	–	–	–	–	–	–	–	–
